ChEMBL document CHEMBL1145495, “Polyamine effects on antibiotic susceptibility in bacteria” (2007)
Converted amounts (≈) assume the structure as drawn.

Columns and labels:
Staphylococcus aureus [1] = assay: Antibacterial activity against Staphylococcus aureus Mu50 after 14 to 16 hrs by broth dilution method; assay type: functional
Staphylococcus aureus [2] = assay: Antibacterial activity against Staphylococcus aureus N315 after 14 to 16 hrs by broth dilution method; assay type: functional
In short: (§1)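 CLSI broth dilution in cation-adjusted Mueller-Hinton broth with serial twofold dilutions, with or without spermine or spermidine added. Overnight cultures were diluted in saline to OD600 0.1–0.12, and about 10^5 CFU were inoculated. Incubation was 14–16 h at 37°C. MIC was confirmed in three independent experiments. E. coli acrA mutants were tested with 1 mM spermine; P. aeruginosa isolates with 1 mM spermine or 20 mM spermidine.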

Staphylococcus aureus [3] = assay: Antibacterial activity against Staphylococcus aureus ATCC 3556 after 14 to 16 hrs by broth dilution method; assay type: functional
Salmonella typhimurium = assay: Antibacterial activity against Salmonella enterica serovar Typhimurium LT2 after 14 to 16 hrs by broth dilution method; assay type: functional, Salmonella enterica subsp. enterica serovar Typhimurium
Escherichia coli [4] = assay: Antibacterial activity against Escherichia coli K10 after 14 to 16 hrs by broth dilution method; assay type: functional
Escherichia coli [5] = assay: Antibacterial activity against Escherichia coli K12 after 14 to 16 hrs by broth dilution method; assay type: functional
Escherichia coli [6] = assay: Antibacterial activity against Escherichia coli C921-61 after 14 to 16 hrs by broth dilution method; assay type: functional
Pseudomonas aeruginosa [7] = assay: Antibacterial activity against Pseudomonas aeruginosa M38100A after 14 to 16 hrs by broth dilution method; assay type: functional
Pseudomonas aeruginosa [8] = assay: Antibacterial activity against Pseudomonas aeruginosa M38100B after 14 to 16 hrs by broth dilution method; assay type: functional
Pseudomonas aeruginosa [9] = assay: Antibacterial activity against Pseudomonas aeruginosa T2095 after 14 to 16 hrs by broth dilution method; assay type: functional
Pseudomonas aeruginosa [10] = assay: Antibacterial activity against Pseudomonas aeruginosa T15464 after 14 to 16 hrs by broth dilution method; assay type: functional; in short: as §1
Pseudomonas aeruginosa [11] = assay: Antibacterial activity against Pseudomonas aeruginosa M37310 after 14 to 16 hrs by broth dilution method; assay type: functional
Pseudomonas aeruginosa [12] = assay: Antibacterial activity against streptomycin and gentamycin-resistant Pseudomonas aeruginosa DK101 containing oprD mutant after 14 to 16 hrs by broth dilution method; assay type: functional; in short: as §1
Pseudomonas aeruginosa [13] = assay: Antibacterial activity against Pseudomonas aeruginosa T6268 after 14 to 16 hrs by broth dilution method; assay type: functional
Pseudomonas aeruginosa [14] = assay: Antibacterial activity against Pseudomonas aeruginosa F4980 after 14 to 16 hrs by broth dilution method; assay type: functional; in short: as §1
Pseudomonas aeruginosa [15] = assay: Antibacterial activity against Pseudomonas aeruginosa M22152 after 14 to 16 hrs by broth dilution method; assay type: functional; in short: as §1
Pseudomonas aeruginosa [16] = assay: Antibacterial activity against Pseudomonas aeruginosa H4563 after 14 to 16 hrs by broth dilution method; assay type: functional
Pseudomonas aeruginosa [17] = assay: Antibacterial activity against Pseudomonas aeruginosa DK101 containing pAU48 expressing oprD after 14 to 16 hrs by broth dilution method; assay type: functional
Pseudomonas aeruginosa [18] = assay: Antibacterial activity against Pseudomonas aeruginosa PAO1 after 14 to 16 hrs by broth dilution method; assay type: functional
Pseudomonas aeruginosa [19] = assay: Antibacterial activity against Pseudomonas aeruginosa T5177 after 14 to 16 hrs by broth dilution method; assay type: functional; in short: as §1
Pseudomonas aeruginosa [20] = assay: Antibacterial activity against streptomycin-resistant Pseudomonas aeruginosa DK100 after 14 to 16 hrs by broth dilution method; assay type: functional; in short: as §1
Pseudomonas aeruginosa [21] = assay: Antibacterial activity against Pseudomonas aeruginosa F66336 after 14 to 16 hrs by broth dilution method; assay type: functional
Escherichia coli [22] = assay: Antibacterial activity against Escherichia coli N818 delta acrA mutant assessed as inhibition of AcrAB efflux pump after 14 to 16 hrs by broth dilution method; assay type: functional; in short: as §1
Escherichia coli [23] = assay: Antibacterial activity against Escherichia coli N43 acrA mutant assessed as inhibition of AcrAB efflux pump after 14 to 16 hrs by broth dilution method; assay type: functional; in short: as §1
Escherichia coli [24] = assay: Antibacterial activity against Escherichia coli W4573 assessed as inhibition of AcrAB efflux pump after 14 to 16 hrs by broth dilution method; assay type: functional

Row | Molecule | MIC (Staphylococcus aureus [1]) [µg/mL] | MIC (Staphylococcus aureus [2]) [µg/mL] | MIC (Staphylococcus aureus [3]) [µg/mL] | MIC (Salmonella typhimurium) [µg/mL] | MIC (Escherichia coli [4]) [µg/mL] | MIC (Escherichia coli [5]) [µg/mL] | MIC (Escherichia coli [6]) [µg/mL] | further results
1 | CCN1CCN(C(=O)N[C@@H](C(=O)N[C@@H]2C(=O)N3C(C(=O)O)=C(CSc4nnnn4C)CS[C@H]23)c2ccc(O)cc2)C(=O)C1=O [CEFOPERAZONE] | > 1020 | 4 (≈ 6.2 µM) | 1 (≈ 1.55 µM) | – | – | – | – | –
2 | NC[C@H]1O[C@H](O[C@H]2[C@H](O)[C@@H](O[C@H]3O[C@H](CO)[C@@H](O)[C@H](N)[C@H]3O)[C@H](N)C[C@@H]2N)[C@H](O)[C@@H](O)[C@@H]1O [KANAMYCIN] | – | – | – | 4 (≈ 8.26 µM) | 2 (≈ 4.13 µM) | 4 (≈ 8.26 µM) | 4 (≈ 8.26 µM) | –
3 | CO/N=C(\C(=O)N[C@@H]1C(=O)N2C(C(=O)O)=C(COC(C)=O)CS[C@H]12)c1csc(N)n1 [CEFOTAXIME] | > 1020 | 2 (≈ 4.39 µM) | 0.5 (≈ 1.1 µM) | – | – | – | – | –
4 | CCN1CCN(C(=O)N[C@@H](C(=O)N[C@@H]2C(=O)N3[C@@H]2SC(C)(C)[C@@H]3C(=O)O)c2ccccc2)C(=O)C1=O [PIPERACILLIN] | 128 (≈ 247 µM) | 32 (≈ 61.8 µM) | 0.5 (≈ 0.966 µM) | 4 (≈ 7.73 µM) | 2 (≈ 3.86 µM) | 2 (≈ 3.86 µM) | 2 (≈ 3.86 µM) | –
5 | CC[C@H]1OC(=O)[C@H](C)[C@@H](O[C@H]2C[C@@](C)(OC)[C@@H](O)[C@H](C)O2)[C@H](C)[C@@H](O[C@@H]2O[C@H](C)C[C@H](N(C)C)[C@H]2O)[C@](C)(O)C[C@@H](C)C(=O)[C@H](C)[C@@H](O)[C@]1(C)O [ERYTHROMYCIN] | – | – | – | 64 (≈ 87.2 µM) | 64 (≈ 87.2 µM) | 64 (≈ 87.2 µM) | 64 (≈ 87.2 µM) | –
6 | O=C(Cc1cccs1)N[C@@H]1C(=O)N2C(C(=O)[O-])=C(C[n+]3ccccc3)CS[C@H]12 [CEPHALORIDINE] | 16 (≈ 38.5 µM) | 1 (≈ 2.41 µM) | < 0.06 | 0.015 (≈ 0.0361 µM) | 8 (≈ 19.3 µM) | 4 (≈ 9.63 µM) | 4 (≈ 9.63 µM) | –
7 | POLYMYXIN B | 128 | 64 | 64 | – | 0.5 | 0.25 | 0.5 | MIC (Pseudomonas aeruginosa [7]): < 0.06 µg/mL; MIC (Pseudomonas aeruginosa [8]): 16 µg/mL; MIC (Pseudomonas aeruginosa [9]): 0.125 µg/mL; MIC (Salmonella typhimurium; Salmonella enterica subsp. enterica serovar Typhimurium): 0.5 µg/mL; MIC (Pseudomonas aeruginosa [10]): 0.5 µg/mL; MIC (Pseudomonas aeruginosa [11]): 0.125 µg/mL; MIC (Pseudomonas aeruginosa [12]): 0.5 µg/mL; MIC (Pseudomonas aeruginosa [13]): 1 µg/mL; MIC (Pseudomonas aeruginosa [14]): 0.25 µg/mL; MIC (Pseudomonas aeruginosa [15]): 0.5 µg/mL; MIC (Pseudomonas aeruginosa [16]): 0.125 µg/mL; MIC (Pseudomonas aeruginosa [17]): 0.5 µg/mL; MIC (Pseudomonas aeruginosa [18]): 1 µg/mL; MIC (Pseudomonas aeruginosa [19]): 0.5 µg/mL; MIC (Pseudomonas aeruginosa [20]): 0.5 µg/mL; MIC (Pseudomonas aeruginosa [21]): 0.125 µg/mL
8 | O=C(N[C@H](CO)[C@H](O)c1ccc([N+](=O)[O-])cc1)C(Cl)Cl [CHLORAMPHENICOL] | 8 (≈ 24.8 µM) | 8 (≈ 24.8 µM) | 8 (≈ 24.8 µM) | 2 (≈ 6.19 µM) | – | 32 (≈ 99 µM) | 4 (≈ 12.4 µM) | MIC (Pseudomonas aeruginosa [7]): 4 µg/mL (≈ 12.4 µM); MIC (Pseudomonas aeruginosa [9]): 32 µg/mL (≈ 99 µM); MIC (Escherichia coli [22]): 2 µg/mL (≈ 6.19 µM); MIC (Pseudomonas aeruginosa [10]): 32 µg/mL (≈ 99 µM); MIC (Escherichia coli [23]): 2 µg/mL (≈ 6.19 µM); MIC (Pseudomonas aeruginosa [14]): 32 µg/mL (≈ 99 µM); MIC (Pseudomonas aeruginosa [18]): 128 µg/mL (≈ 396 µM); MIC (Escherichia coli [24]): 8 µg/mL (≈ 24.8 µM); MIC (Pseudomonas aeruginosa [21]): 8 µg/mL (≈ 24.8 µM)
9 | C[C@@H](O)[C@H]1C(=O)N2C(C(=O)O)=C(SCCNC=N)C[C@H]12 [IMIPENEM ANHYDROUS] | – | – | – | – | – | – | – | MIC (Pseudomonas aeruginosa [12]): 32 µg/mL (≈ 107 µM); MIC (Pseudomonas aeruginosa [17]): 0.5 µg/mL (≈ 1.67 µM); MIC (Pseudomonas aeruginosa [20]): 4 µg/mL (≈ 13.4 µM)
10 | CC1(C)S[C@@H]2[C@H](NC(=O)[C@H](N)c3ccccc3)C(=O)N2[C@H]1C(=O)O [AMPICILLIN] | 64 (≈ 183 µM) | 128 (≈ 366 µM) | 2 (≈ 5.72 µM) | 4 (≈ 11.4 µM) | 8 (≈ 22.9 µM) | 4 (≈ 11.4 µM) | 4 (≈ 11.4 µM) | –
11 | CC1(C)S[C@@H]2[C@H](NC(=O)[C@H](N)c3ccc(O)cc3)C(=O)N2[C@H]1C(=O)O [AMOXICILLIN] | 16 (≈ 43.8 µM) | 16 (≈ 43.8 µM) | 1 (≈ 2.74 µM) | – | – | – | – | –
12 | CO/N=C(\C(=O)N[C@@H]1C(=O)N2C(C(=O)O)=C(CSc3nc(=O)c(O)nn3C)CS[C@H]12)c1csc(N)n1 [CEFTRIAXONE] | > 1020 | 4 (≈ 7.21 µM) | 2 (≈ 3.61 µM) | – | – | – | – | –
13 | CN[C@@H]1[C@H](O)[C@H](NC)[C@H]2O[C@@]3(O)C(=O)C[C@@H](C)O[C@H]3O[C@@H]2[C@H]1O [SPECTINOMYCIN] | – | – | – | 32 (≈ 96.3 µM) | 16 (≈ 48.1 µM) | 16 (≈ 48.1 µM) | 16 (≈ 48.1 µM) | –
